Several values for one entry are separate records, joined by “and”; a condition that tells them apart may be missing. Equal entries are not always repeated. Entries after “also recorded” stand apart in the source; their conditions may differ.
Tests used:
baboons [1] = assay: Fine-motor task; assay type: in vivo, Papio anubis; details: across 30, 60 and 120 min, p<0.001
baboons [2] = assay: Food-maintained operant behavior procedure; assay type: in vivo, Papio anubis
Outline: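 Test compound or vehicle was diluted in water to 150 ml total and infused intragastrically. Sessions started at 9:00 am right after dosing. Food pellets were available 20 h/day on a fixed-ratio schedule via a Lindsley operandum. Pellets earned were counted in ten 2-h bins up to 20 h. Analysis was repeated-measures two-way ANOVA (dose × time), p<0.05.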

rhesus monkeys = details: food-maintained operant procedure; ref McMahon et al. 2003; cited from earlier work
baboons [3] = assay: Paper and pencil behavioral checklists; assay type: in vivo, Papio anubis
baboons [4] = assay: 30-min continuous behavioral observation session; assay type: in vivo, Papio anubis
[5] = 100 mg/kg, 60 to 90 min after drug
[6] = 180 mg/kg, 60 to 90 min after drug

SMILES: O=C1CCCO1 [GBL, Gamma-butyrolactone]
- Duration to complete the fine-motor task compared to vehicle (baboons [1]; 100 mg/kg): increased
- Duration to complete the fine-motor task compared to vehicle (baboons [1]; 180 mg/kg): increased
- Food-maintained behavior compared to vehicle (baboons [2]; 100 mg/kg, 2 h after administration, p<0.001): decreased
- Food-maintained behavior compared to vehicle (baboons [2]; 180 mg/kg, 2 h after administration, p<0.001): decreased
- Food-maintained behavior compared to vehicle (baboons [2]; 180 mg/kg, 4 h after administration): decreased
- Food-maintained behavior (baboons [2]; 240 mg/kg, one subject (HA), data not shown): suppressed over the entire 20 h
- Increase of food-maintained behavior (baboons [2]; all doses tested): none of the doses increased
- Time food-maintained behavior was suppressed after administration (baboons [2]; high doses): 4 h
- Time after administration at which response rate was decreased (rhesus monkeys): 90 min
- Time to maximal effect, ataxia (baboons [3]; 100 mg/kg): 30 min
- Time to maximal effect, tremor/jerks (baboons [3]; 100 mg/kg): 30 min
- Duration of effects in ≥50% of subjects, ataxia (baboons [3]; 100 mg/kg IG): 1.0 h
- Duration of effects in ≥50% of subjects, lip droop (baboons [3]; 100 mg/kg IG): 2.0 h
- Duration of effects in ≥50% of subjects, vomit (baboons [3]; 100 mg/kg IG): 1.0 h
- Number of subjects at maximal effect, ataxia (baboons [3]; 100 mg/kg IG): 3/4
- Number of subjects at maximal effect, lip droop (baboons [3]; 100 mg/kg IG): 3/4
- Number of subjects at maximal effect, tremor/jerk (baboons [3]; 100 mg/kg IG): 1/4
- Number of subjects at maximal effect, vomit (baboons [3]; 100 mg/kg IG): 2/4
- Recovery of baseline (100% of subjects), ataxia (baboons [3]; 100 mg/kg IG): 2.5 h
- Recovery of baseline (100% of subjects), lip droop (baboons [3]; 100 mg/kg IG): 3.5 h
- Recovery of baseline (100% of subjects), vomit (baboons [3]; 100 mg/kg IG): 2.0 h
- Time to maximal effects, ataxia (baboons [3]; 100 mg/kg IG): 0.5 h
- Time to maximal effects, lip droop (baboons [3]; 100 mg/kg IG): 1.0 h
- Time to maximal effects, tremor/jerk (baboons [3]; 100 mg/kg IG): 0.5 h
- Time to maximal effects, vomit (baboons [3]; 100 mg/kg IG): 1 h and 1.0 h
- Time to maximal effect, ataxia (baboons [3]; 180 mg/kg): 30 min
- Time to maximal effect, tremor/jerks (baboons [3]; 180 mg/kg): 30 min
- Duration of effects in ≥50% of subjects, ataxia (baboons [3]; 180 mg/kg IG): 4 h and 4.0 h
- Duration of effects in ≥50% of subjects, lip droop (baboons [3]; 180 mg/kg IG): 2.5 h
- Duration of effects in ≥50% of subjects, tremor/jerk (baboons [3]; 180 mg/kg IG): 5 h and 5.0 h
- Duration of effects in ≥50% of subjects, vomit (baboons [3]; 180 mg/kg IG): 1.0 h
- Number of subjects at maximal effect, ataxia (baboons [3]; 180 mg/kg IG): 4/4
- Number of subjects at maximal effect, lip droop (baboons [3]; 180 mg/kg IG): 4/4
- Number of subjects at maximal effect, tremor/jerk (baboons [3]; 180 mg/kg IG): 4/4
- Number of subjects at maximal effect, vomit (baboons [3]; 180 mg/kg IG): 4/4
- Recovery of baseline (100% of subjects), ataxia (baboons [3]; 180 mg/kg IG): 6.0 h
- Recovery of baseline (100% of subjects), lip droop (baboons [3]; 180 mg/kg IG): 6.0 h
- Recovery of baseline (100% of subjects), tremor/jerk (baboons [3]; 180 mg/kg IG): 6.0 h
- Recovery of baseline (100% of subjects), vomit (baboons [3]; 180 mg/kg IG): 2.0 h
- Time to maximal effects, ataxia (baboons [3]; 180 mg/kg IG): 0.5 h
- Time to maximal effects, lip droop (baboons [3]; 180 mg/kg IG): 0.5 h
- Time to maximal effects, tremor/jerk (baboons [3]; 180 mg/kg IG): 0.5 h
- Time to maximal effects, vomit (baboons [3]; 180 mg/kg IG): 1 h and 1.0 h
- Return to baseline for all observed behavioral effects, time postadministration (baboons [3]; baboon (Papio anubis), in vivo, oral): ≤ 6 h
- Duration of lip droop compared to vehicle (baboons [4]; [5]): significantly increased
- Frequency of ataxia compared to vehicle (baboons [4]; [5]): significantly increased
- Frequency of scratch/groom compared to vehicle (baboons [4]; [5]): significantly increased
- Frequency of tremor/jerks compared to vehicle (baboons [4]; [5]): significantly increased
- Duration of lip droop compared to vehicle (baboons [4]; [6]): significantly higher
- Duration of lying down compared to vehicle (baboons [4]; [6]): increased
- Frequency of ataxia compared to vehicle (baboons [4]; [6]): significantly higher
- Frequency of scratch/groom compared to vehicle (baboons [4]; [6]): decreased
- Frequency of tremor/jerks compared to vehicle (baboons [4]; [6]): significantly higher
- Frequency of vomit/retch compared to vehicle (baboons [4]; [6]): increased
- Observed effects of the high dose (baboons [4]; 240 mg/kg, once in one subject (HA), data not shown): resulted in convulsions; also recorded: vomit/retch, ataxia, tremor/jerks, sedation/anesthesia, and seizures; also recorded: both seizures and catalepsy
